Screening data: PubChem, Johns Hopkins Ion Channel Center
MrgX1 antagonist – antagonists of human MrgX1 receptor | B-score at 10 µM | Q96LB2 | MRGX1-HEK293 calcium flux, Fluo-4, BAM8-22 antagonism; hits give low values | AID 588676 | 310,000 tested, 1.3% active;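 active = calcium-response B-score plate-corrected more than 3 library SD below zero, starting fluorescence within 5 deviations, no agonist response on first addition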;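 note: peak minus trough fluorescence over baseline after final BAM8-22 challenge near maximal dose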
Target sequence (Q96LB2 whole entry, looked up): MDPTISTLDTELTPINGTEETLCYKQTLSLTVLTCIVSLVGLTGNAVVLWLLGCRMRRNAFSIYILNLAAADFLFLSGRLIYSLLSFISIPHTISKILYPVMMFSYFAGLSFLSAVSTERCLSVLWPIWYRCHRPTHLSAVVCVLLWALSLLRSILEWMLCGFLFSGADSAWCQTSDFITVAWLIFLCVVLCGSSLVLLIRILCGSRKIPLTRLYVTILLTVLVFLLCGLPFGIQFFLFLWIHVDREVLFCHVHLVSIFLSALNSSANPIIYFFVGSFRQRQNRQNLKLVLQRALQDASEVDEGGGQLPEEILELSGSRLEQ
MrgX1 agonist – human MrgX1 receptor agonism, primary screen; MrgX1-HEK293 cells, Fluo-4 calcium fluorescence, agonist mode; hits give high values; B-score at 10 µM; Q96LB2; AID 588627; 310,000 tested, 0.44% active;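 active = calcium response B-score plate-corrected fluorescence ratio at least 3 library SD, with starting fluorescence B-score inside 5 SD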
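Test system: HEK293 cells stably expressing human MrgX1 receptor; Input: fifteen thousand cells per well; Dosing: compound delivered in addition one of three; Schedule: overnight seeding, then 1 h dark dye loading; Technique: Fluo-4 NW calcium fluorescence; Measure: B-scored fluorescence response ratio; Controls: positive and negative controls per plate.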
RGS4 inh – inhibitors of human RGS4. P49798. HEK293 M3R/RGS4 inducible, Fluo-4 calcium flux; hits give high values; triggered by carbachol at its EC20. B-score at 10 µM. 310,000 tested, 0.45% active. AID 463165;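 active = B-score, a plate-corrected calcium signal, over three deviations above library mean, with baseline fluorescence within five deviations of library mean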;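 note: RGS4 expression induced by doxycycline in cells with stable M3 receptor; B-score is computed from the integrated fluorescence ratio over baseline after carbachol; higher B-score means a larger calcium signal and so more RGS4 inhibition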
Target sequence (P49798 whole entry, looked up): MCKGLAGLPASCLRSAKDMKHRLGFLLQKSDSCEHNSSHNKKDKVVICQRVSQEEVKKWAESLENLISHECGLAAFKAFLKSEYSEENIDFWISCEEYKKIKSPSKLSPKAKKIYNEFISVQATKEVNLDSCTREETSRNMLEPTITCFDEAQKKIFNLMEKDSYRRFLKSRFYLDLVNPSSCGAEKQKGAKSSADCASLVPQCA
MrgX1 PAM – allosterically activates human MrgX1 receptor signaling; MrgX1-HEK293, Fluo-4 calcium flux, FDSS; hits give high values; B-score at 10 µM; 310,000 tested, 0.63% active; AID 588675;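 active = plate-corrected calcium response at least 3 library SD above typical, normal starting fluorescence, not activating the receptor alone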;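 note: compound read alongside a low EC10 to EC30 dose of BAM8-22 agonist; peak minus trough fluorescence over baseline measured at the second addition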
RGS4 act – potentiators or activators of RGS4; 310,000 tested, 0.92% active; AID 463111; B-score at 10 µM; HEK293 M3R/inducible RGS4, carbachol calcium flux Fluo4; hits give low values;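 active = B-score of the integrated calcium signal more than 4 SD below the library mean, with starting fluorescence not abnormally high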;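 note: negative B-score means reduced calcium response which marks RGS4 activation or potentiation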
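Assay system: HEK293 FlpIn-TREx cells, stable M3R, doxycycline-inducible RGS4 / Probe or stimulus: carbachol, ECmax concentration / Times: overnight RGS4 induction, 30 min dye load 37 °C, 20 min compound RT / Signal: kinetic calcium fluorescence imaging with Fluo4-AM dye, 2 µM / Measure: Agonist-evoked peak-minus-minimum fluorescence over baseline, integrated ratio, B score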
MrgX1 ant reconf – reconfirmed antagonist of human MrgX1 receptor signaling; shares compounds with MrgX1 antagonist; MrgX1-HEK293, BAM8-22 calcium flux, Fluo-4; hits give low values; remaining BAM8-22 calcium response % of control (hits give low values), % at 10 µM; 2,300 tested, 19% active; AID 602420;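 active = remaining agonist calcium response no higher than 100% minus 3 SD of agonist-only control wells, with starting fluorescence near control levels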;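 note: agonist BAM8-22 given at a near maximal EC90 to ECmax level; peak minus minimum fluorescence divided by baseline after agonist addition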
HEK293 Ca flux – counter-screen for MrgX1 antagonists: effect in parental HEK293 cells; Fluo-4 calcium fluorescence, FDSS; shares compounds with MrgX1 antagonist; 4,000 tested, 2% active; AID 624111; fluorescence ratio F(max-min)/F0 at 10 µM;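 active = duplicate-averaged calcium fluorescence ratio at least three times the standard deviation of buffer wells, a nonspecific response in parental cells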
HEK293 Ca counter – activity in parental HEK293 cells without MrgX1; shares compounds with MrgX1 antagonist; parental HEK293 calcium flux, Fluo-4 fluorescence ratio; hits give high values; fluorescence ratio F(max-min)/F0 at 10 µM; 4,000 tested, 0.4% active; AID 624114;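 active = calcium fluorescence ratio, averaged over duplicates, at least 3 SD of the buffer-well ratio, meaning a nonspecific response in receptor-free cells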;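 note: untransfected parental HEK293 lacking MrgX1 used as counterscreen for MrgX1 allosteric activators; fluorescence change taken during the second addition on a kinetic imager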
HEK293 Ca cntr2 – activity in parental HEK293 cells lacking MrgX1 receptor. fluorescence ratio F(max-min)/F0 at 10 µM. shares compounds with MrgX1 antagonist. 4,000 tested, 8.7% active. AID 624115. Fluo-4 calcium fluorescence (FDSS); hits give high values;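 active = calcium fluorescence ratio at least three times the spread of buffer wells, meaning a non-specific response in parental cells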
Starred values were filed as active, the others as inactive; i = inactive; / = not tested or not shown. Hits are enriched below; roughly 3.5% of the tested compounds scored in any of these assays.

SMILES	MrgX1 antagonist	MrgX1 agonist	RGS4 inh	MrgX1 PAM	RGS4 act	MrgX1 ant reconf	HEK293 Ca flux	HEK293 Ca counter	HEK293 Ca cntr2
O=C1/C(=C/c2ccc(O)cc2)SC(=S)N1Cc1cccnc1	i	i	i	i	i	/	/	/	/
Cc1ccccc1NC(=O)C(C)OC(=O)c1ccccc1C(=O)N(C)c1ccccc1 (configuration not stated)	-5.7*	i	i	i	i	i	i	i	i
Cc1ccc(C(=O)NC(N(C)C)C(Cl)(Cl)Cl)cc1 (configuration not stated)	-4.5*	i	i	i	i	i	i	i	i
COc1cccc(C(=O)Nc2cccc(C(=O)NCC(C)C)c2)c1	-6.5*	i	i	i	i	i	i	i	i
COc1ccc(C2NC(=S)NC(C)=C2C(=O)c2ccccc2)cc1OC (configuration not stated)	i	i	i	i	i	/	/	/	/
CN(C)c1nc(SCc2ccccc2)nc(N2CCOCC2)n1	-6.4*	i	i	i	i	i	i	i	i
O=C(CN(Cc1ccccc1)S(=O)(=O)c1ccc2c(c1)OCCO2)N/N=C/c1ccc(F)cc1	i	i	i	i	i	/	/	/	/
COc1ccc(-n2c(=S)[nH]c3cc(C(=O)Nc4ccc(C)c(F)c4)ccc3c2=O)c(OC)c1	-5*	i	i	i	i	i	i	i	i
O=C(c1cc(-c2ccccn2)nc2ccc(Br)cc12)N1CCN(S(=O)(=O)c2ccccc2)CC1	-6.7*	i	i	i	i	i	i	i	i
CN(C)CCCSc1nc2ccccc2s1	-7.1*	i	i	i	i	69%*	i	i	i
CCOc1ccc(NC(=O)CN(C)C(=O)c2c(C)nn(-c3ccccc3)c2Cl)cc1OCC	i	i	i	i	i	/	/	/	/
Cc1[nH]c2ccccc2c1C(=O)CN1CCC(C(N)=O)(N2CCCCC2)CC1	-5.8*	i	i	i	i	i	i	i	i
COc1cc(NC(=O)COc2cc(O)c3c(c2)OC(C)(C)CC3=O)cc(OC)c1OC	-5*	i	i	i	i	51%*	i	i	i
CCN(CC)C(=O)c1sc(NC(=O)C(C)C)c(C#N)c1C	i	i	i	i	i	/	/	/	/
CN(CC(=O)c1c(N)n(C)c(=O)n(C)c1=O)c1ccccc1	-5.8*	i	i	i	i	72%*	i	i	i
COc1ccccc1-n1c(C)nc2cc(C(=O)O)ccc21	-4.8*	i	i	i	i	i	i	i	i
O=C(NCCc1ccc(Cl)cc1)C1CCN(S(=O)(=O)N2CCCC2)CC1	-5.7*	i	i	i	i	i	i	i	i
CCOC(=O)CN1C(=O)C(C)(C)Oc2ccc(C(=O)NC(C)(C)CC)cc21	-5.3*	i	i	i	i	i	i	i	i
CNC[C@@H](Cc1ccccc1)NC[C@@H](CC1CCCCC1)NCCCc1ccccc1	i	i	i	i	i	/	/	/	/
CCOc1cc(C)c(C(C)C)cc1S(=O)(=O)N1CCOCC1	i	i	i	i	i	/	/	/	/
CCOC(=O)/C(=N\O)C1=NC(C)(C)Cc2ccccc21	i	i	i	i	i	/	/	/	/
COc1cc(S(=O)(=O)N2CCOCC2)ccc1NC(=O)CN1c2cccc3cccc(c23)S1(=O)=O	-8.4*	i	i	i	i	i	i	i	i
CC1(c2ccc(OC(F)F)cc2)NC(=O)N(CC(=O)Nc2ccc(S(N)(=O)=O)cc2)C1=O (configuration not stated)	-6.9*	i	i	i	i	i	i	i	i
Cc1cc(C)n(-c2nc3ccccc3nc2Nc2ccc(CC(=O)O)cc2)n1	-7.6*	i	i	i	i	i	i	i	i
COc1ccc2c(c1OC)C(=O)OC2Nc1ccccc1S(=O)(=O)C(F)F (configuration not stated)	-4.7*	i	i	i	i	i	i	i	i
SMILES	MrgX1 antagonist	MrgX1 agonist	RGS4 inh	MrgX1 PAM	RGS4 act	MrgX1 ant reconf	HEK293 Ca flux	HEK293 Ca counter	HEK293 Ca cntr2
COc1ccc(Cn2c(C)ccc2C)cc1	-6.3*	i	i	i	i	i	i	i	i
Cc1cc(NC(=O)c2cccnc2)ccc1Br	-7.5*	i	i	i	i	i	i	i	i
Cc1cccc(N2CCN(C(=O)Cc3cn(C)c4ccccc34)CC2)c1C	-4.7*	i	i	i	i	81%*	i	i	i
C=CCOc1ccc(CN(C)CC(O)COc2cccc3ccccc23)cc1 (configuration not stated)	i	i	i	i	i	/	/	/	/
CSc1nc2ccc(S(=O)(=O)N(C)C)cc2s1	i	i	i	i	i	/	/	/	/
N#Cc1ccc(OS(=O)(=O)c2ccc(-c3ccon3)s2)cc1	-4.7*	i	i	i	i	i	i	i	i
CN1CCN(c2ccc(Cl)cc2NC(=O)CN2C(=O)NC(C)(c3ccccc3)C2=O)CC1 (configuration not stated)	-4.5*	i	i	i	i	i	i	i	i
O=C(NC(NC(=S)Nc1ccc(Cl)c(Cl)c1)C(Cl)(Cl)Cl)c1ccco1 (configuration not stated)	i	i	i	i	i	/	/	/	/
CCCN(C(=O)COC(=O)COc1c(C)cccc1C)c1c(N)n(Cc2ccccc2)c(=O)[nH]c1=O	i	i	i	i	i	/	/	/	/
CN1CCN(C2=C(NS(=O)(=O)c3cccs3)C(=O)c3ccccc3C2=O)CC1	i	i	i	i	i	/	/	/	/
CCCn1nnnc1SCC(=O)NCc1ccccc1	i	i	i	i	i	/	/	/	/
CC1(C)COC(c2coc3ccccc3c2=O)OC1	i	i	i	i	i	/	/	/	/
Nc1c(Cl)cc(-c2csc(N3CCCC3c3nc4cc(Cl)c(N5CCCCC5)cc4n3CCCO)n2)cc1Cl (configuration not stated)	i	i	i	i	i	/	/	/	/
